Source: ChEMBL document CHEMBL1938274, “Discovery of potent and specific CXCR3 antagonists” (Bioorg Med Chem Lett, 2012)

Experiments:
[1] = Fraction unbound in Beagle dog plasma; type: ADME, cell-free, Canis lupus familiaris
[2] = Half life in mouse at 1 mg/kg, iv; type: ADME, organism-based; set-up: dose 1 mg/kg, route intravenous; conditions: in vivo
How it was run: (§1)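 Single intravenous dose in 10% N,N-dimethylacetamide, 10% ethanol, 30% propylene glycol, 50% water: 1 mg/kg mouse; 0.5 mg/kg rat, beagle dog, cynomolgus monkey. Plasma clearance also given as percent of hepatic blood flow.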

[3] = Fraction unbound in mouse plasma; type: ADME, cell-free
[4] = Volume of distribution at steady state in Beagle dog at 0.5 mg/kg, iv; type: ADME, organism-based, Canis lupus familiaris; set-up: dose 0.5 mg/kg, route intravenous; conditions: in vivo, read-out: Vdss; how it was run: as §1
[5] = Apparent oral bioavailability in rat at 2 mg/kg; type: ADME, organism-based; conditions: in vivo, read-out: Fapp
[6] = Mean residence time in rat at 0.5 mg/kg, iv; type: ADME, organism-based; set-up: dose 0.5 mg/kg, route intravenous; conditions: in vivo; how it was run: as §1
[7] = Half life in Beagle dog at 0.5 mg/kg, iv; type: ADME, organism-based, Canis lupus familiaris; set-up: dose 0.5 mg/kg, route intravenous; conditions: in vivo; how it was run: as §1
[8] = Mean residence time in mouse at 1 mg/kg, iv; type: ADME, organism-based; set-up: dose 1 mg/kg, route intravenous; conditions: in vivo; how it was run: as §1
[9] = biological target: T1, C-X-C chemokine receptor type 3 (Homo sapiens, UniProt P49682); assay: Receptor occupancy of CXCR3 in human whole blood assessed as inhibition of ITAC binding by fluorescence quenching based FACS analysis
T1 sequence (P49682 whole entry): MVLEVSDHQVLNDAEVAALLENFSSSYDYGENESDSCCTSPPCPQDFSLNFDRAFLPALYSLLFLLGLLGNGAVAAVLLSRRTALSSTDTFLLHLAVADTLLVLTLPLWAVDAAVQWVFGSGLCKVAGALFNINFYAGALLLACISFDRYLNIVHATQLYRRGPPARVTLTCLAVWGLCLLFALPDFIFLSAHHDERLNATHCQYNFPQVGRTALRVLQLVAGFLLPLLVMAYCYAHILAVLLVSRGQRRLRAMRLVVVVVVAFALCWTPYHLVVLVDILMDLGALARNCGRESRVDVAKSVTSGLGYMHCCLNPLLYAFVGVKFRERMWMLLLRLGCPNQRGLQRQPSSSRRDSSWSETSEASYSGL

[10] = Clearance in Beagle dog at 0.5 mg/kg, iv; type: ADME, organism-based, Canis lupus familiaris; set-up: dose 0.5 mg/kg, route intravenous; conditions: in vivo; how it was run: as §1
[11] = Apparent oral bioavailability in Beagle dog at 2 mg/kg; type: ADME, organism-based, Canis lupus familiaris; conditions: in vivo, read-out: Fapp
[12] = system: Mus musculus; assay: Inhibition of bleomycin-induced leukocyte migration into lungs in C57BL/6 mouse lung injury model by measuring cell count in bronchoalveolar lavage fluid at 1 mg/kg, sc administered for 6 days; type: functional; conditions: route subcutaneous
How it was run: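 C57BL/6 mice given one intra-tracheal instillation of bleomycin, 1 mg/kg; compound delivered subcutaneously by osmotic mini-pump from challenge day for 6 days; cells counted in bronchoalveolar lavage on day six.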

[13] = biological target: T1, C-X-C chemokine receptor type 3; assay: Displacement of [125I]-IP-10 from CXCR3 in presence of 100% human serum
[14] = system: Rattus norvegicus; assay: Clearance in rat at 0.5 mg/kg, iv; type: ADME, organism-based; set-up: dose 0.5 mg/kg, route intravenous; conditions: in vivo; how it was run: as §1
[15] = system: Canis familiaris; assay: Hepatic blood flow in Beagle dog at 0.5 mg/kg, iv; type: ADME, organism-based, Canis lupus familiaris, Liver; set-up: dose 0.5 mg/kg, route intravenous; conditions: in vivo; how it was run: as §1
[16] = Volume of distribution at steady state in mouse at 1 mg/kg, iv; type: ADME, organism-based; set-up: dose 1 mg/kg, route intravenous; conditions: in vivo, read-out: Vdss; how it was run: as §1
[17] = biological target: Cytochrome P450 2D6 (Homo sapiens, UniProt P10635); assay: Inhibition of CYP2D6; type: ADME
[18] = biological target: Cytochrome P450 3A4 (Homo sapiens, UniProt P08684); assay: Inhibition of CYP3A4; type: ADME
[19] = system: Cynomolgus monkey; assay: Hepatic blood flow in cynomolgus monkey at 0.5 mg/kg, iv; type: ADME, organism-based, Macaca fascicularis, Liver; set-up: dose 0.5 mg/kg, route intravenous; conditions: in vivo; how it was run: as §1
[20] = Mean residence time in cynomolgus monkey at 0.5 mg/kg, iv; type: ADME, organism-based, Macaca fascicularis; set-up: dose 0.5 mg/kg, route intravenous; conditions: in vivo; how it was run: as §1
[21] = Volume of distribution at steady state in rat at 0.5 mg/kg, iv; type: ADME, organism-based; set-up: dose 0.5 mg/kg, route intravenous; conditions: in vivo, read-out: Vdss; how it was run: as §1
[22] = Apparent oral bioavailability in cynomolgus monkey at 2 mg/kg; type: ADME, organism-based, Macaca fascicularis; conditions: in vivo, read-out: Fapp
[23] = system: Blood; assay: Drug level in C57BL/6 mouse blood at 3 mg/kg, sc after 1 hr; type: ADME, organism-based; set-up: dose 3 mg/kg, route subcutaneous; conditions: in vivo
How it was run: (§2)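 C57BL/6 mice given bleomycin intra-tracheally and dosed subcutaneously by osmotic mini-pump for 6 days; plasma collected to measure drug level, reported 1 h post dose.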

[24] = Apparent oral bioavailability in mouse at 5 mg/kg; type: ADME, organism-based; conditions: in vivo, read-out: Fapp
[25] = Fraction unbound in cynomolgus monkey plasma; type: ADME, cell-free, Macaca fascicularis
[26] = Half life in cynomolgus monkey at 0.5 mg/kg, iv; type: ADME, organism-based, Macaca fascicularis; set-up: dose 0.5 mg/kg, route intravenous; conditions: in vivo; how it was run: as §1
[27] = Clearance in cynomolgus monkey at 0.5 mg/kg, iv; type: ADME, organism-based, Macaca fascicularis; set-up: dose 0.5 mg/kg, route intravenous; conditions: in vivo; how it was run: as §1
[28] = biological target: T1, C-X-C chemokine receptor type 3; assay: Displacement of [125I]-IP-10 from CXCR3
[29] = Clearance in mouse at 1 mg/kg, iv; type: ADME, organism-based; set-up: dose 1 mg/kg, route intravenous; conditions: in vivo; how it was run: as §1
[30] = system: Mus musculus; assay: Hepatic blood flow in mouse at 1 mg/kg, iv; type: ADME, organism-based, Liver; set-up: dose 1 mg/kg, route intravenous; conditions: in vivo; how it was run: as §1
[31] = system: Blood; assay: Drug level in C57BL/6 mouse blood at 1 mg/kg, sc after 1 hr; type: ADME, organism-based; set-up: dose 1 mg/kg, route subcutaneous; conditions: in vivo; how it was run: as §2
[32] = system: Blood; assay: Drug level in C57BL/6 mouse blood at 10 mg/kg, sc after 1 hr; type: ADME, organism-based; set-up: dose 10 mg/kg, route subcutaneous; conditions: in vivo; how it was run: as §2
[33] = system: PBL; assay: Toxicity in human PBL assessed as chromosomal aberrations at 7.81 to 1000 ug/mL; type: cell-based
How it was run: (§3)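 Cultured human peripheral blood lymphocytes exposed at 7.81–1000 μg/mL, with and without S9 metabolic activation; chromosomal aberrations scored.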

[34] = system: PBL; assay: Toxicity in human PBL assessed as chromosomal aberrations at 7.81 to 1000 ug/mL in the presence of S9; type: cell-based; how it was run: as §3
[35] = Half life in rat at 0.5 mg/kg, iv; type: ADME, organism-based; set-up: dose 0.5 mg/kg, route intravenous; conditions: in vivo; how it was run: as §1
[36] = Fraction unbound in rat plasma; type: ADME, cell-free
[37] = Mean residence time in Beagle dog at 0.5 mg/kg, iv; type: ADME, organism-based, Canis lupus familiaris; set-up: dose 0.5 mg/kg, route intravenous; conditions: in vivo; how it was run: as §1
[38] = Volume of distribution at steady state in cynomolgus monkey at 0.5 mg/kg, iv; type: ADME, organism-based, Macaca fascicularis; set-up: dose 0.5 mg/kg, route intravenous; conditions: in vivo, read-out: Vdss; how it was run: as §1
[39] = system: Rattus norvegicus; assay: Hepatic blood flow in rat at 0.5 mg/kg, iv; type: ADME, organism-based, Liver; set-up: dose 0.5 mg/kg, route intravenous; conditions: in vivo; how it was run: as §1
[40] = biological target: T2, C-X-C chemokine receptor type 3 (Mus musculus, UniProt O88410); assay: Receptor occupancy of CXCR3 in mouse whole blood assessed as inhibition of ITAC binding by fluorescence quenching based FACS analysis
T2 sequence (O88410 whole entry): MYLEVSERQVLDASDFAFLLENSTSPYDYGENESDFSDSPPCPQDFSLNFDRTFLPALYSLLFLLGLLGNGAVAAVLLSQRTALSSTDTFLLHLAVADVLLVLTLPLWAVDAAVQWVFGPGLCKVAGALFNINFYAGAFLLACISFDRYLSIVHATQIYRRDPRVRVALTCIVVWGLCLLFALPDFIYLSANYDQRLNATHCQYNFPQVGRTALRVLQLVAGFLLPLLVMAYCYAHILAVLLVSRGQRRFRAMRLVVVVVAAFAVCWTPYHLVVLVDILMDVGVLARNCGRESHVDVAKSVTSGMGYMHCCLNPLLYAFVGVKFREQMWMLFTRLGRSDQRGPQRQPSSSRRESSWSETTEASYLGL

Cytochrome P450 2D6, sequence (P10635 whole entry): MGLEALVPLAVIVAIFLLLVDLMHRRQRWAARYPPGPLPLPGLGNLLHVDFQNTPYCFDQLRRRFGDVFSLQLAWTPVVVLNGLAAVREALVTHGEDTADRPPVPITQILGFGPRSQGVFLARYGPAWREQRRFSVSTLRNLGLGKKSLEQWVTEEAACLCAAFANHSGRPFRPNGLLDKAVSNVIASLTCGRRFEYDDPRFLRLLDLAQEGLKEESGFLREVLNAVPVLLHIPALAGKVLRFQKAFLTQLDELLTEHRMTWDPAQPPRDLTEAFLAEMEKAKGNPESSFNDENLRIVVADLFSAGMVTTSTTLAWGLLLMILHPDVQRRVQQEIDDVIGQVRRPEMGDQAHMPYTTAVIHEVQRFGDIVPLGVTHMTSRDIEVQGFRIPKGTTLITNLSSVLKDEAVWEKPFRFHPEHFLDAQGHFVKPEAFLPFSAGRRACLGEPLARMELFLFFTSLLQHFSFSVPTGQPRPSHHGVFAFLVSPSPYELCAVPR
Cytochrome P450 3A4, sequence (P08684 whole entry): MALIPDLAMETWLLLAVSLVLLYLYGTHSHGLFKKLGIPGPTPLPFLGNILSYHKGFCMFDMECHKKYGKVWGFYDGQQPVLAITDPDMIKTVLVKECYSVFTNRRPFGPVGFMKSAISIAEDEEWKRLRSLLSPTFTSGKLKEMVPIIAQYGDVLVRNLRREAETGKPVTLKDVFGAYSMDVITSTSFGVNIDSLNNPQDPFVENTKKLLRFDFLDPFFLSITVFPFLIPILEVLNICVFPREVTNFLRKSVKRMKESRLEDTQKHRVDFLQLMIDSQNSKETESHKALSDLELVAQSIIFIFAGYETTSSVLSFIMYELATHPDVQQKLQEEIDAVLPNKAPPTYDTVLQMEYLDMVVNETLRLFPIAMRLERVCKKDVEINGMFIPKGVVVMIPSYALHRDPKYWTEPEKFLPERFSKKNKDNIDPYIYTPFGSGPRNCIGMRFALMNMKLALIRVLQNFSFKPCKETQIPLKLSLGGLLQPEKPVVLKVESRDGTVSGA

Q: What does the source list for `C[C@H](c1nc2ncccc2c(=O)n1-c1ccc(Cl)cc1)N(CC1CCS(=O)(=O)CC1)C(=O)Cc1ccc(F)c(C(F)(F)F)c1`?
A: fraction unbound [1]: 0.015; half-life [2]: 4 h; fraction unbound [3]: 0.007; Vd [4]: 1.4 L/kg; bioavailability [5]: 69%; MRT [6]: 3.5 h; half-life [7]: 1 h; MRT [8]: 3.9 h; IC50 [9]: 9.8 nM; clearance [10]: 25 mL/min/kg; bioavailability [11]: > 100%; EC [12]: 1 mg/kg; IC50 [13]: 12 nM; CL [14]: 8.17 mL/min/kg; QH [15]: 82%; Vd [16]: 0.48 L/kg; IC50 [17]: > 10000 nM; IC50 [18]: > 10000 nM; QH [19]: 3%; MRT [20]: 8.7 h; Vd [21]: 1.9 L/kg; bioavailability [22]: 44%; Drug uptake [23]: 3.4 mg/kg; bioavailability [24]: 45%; fraction unbound [25]: 0.037; half-life [26]: 9 h; clearance [27]: 2 mL/min/kg; IC50 [28]: 6 nM; clearance [29]: 2.17 mL/min/kg; QH [30]: 3%; Drug uptake [31]: 1.3 µM; Drug uptake [32]: 5.6 mg/kg; Activity [33]: Non-toxic; Activity [34]: Non-toxic; half-life [35]: 4 h; fraction unbound [36]: 0.061; MRT [37]: 1.1 h; Vd [38]: 1.2 L/kg; QH [39]: 3%; IC50 [40]: 200 nM
